Results published in ChEMBL document CHEMBL1124167, “Syntheses and gastric acid antisecretory properties of the H2-receptor antagonist. N-[3-[3-(1-piperidinylmethyl)phenoxy]propyl]thieno[3,4-d]isot hiazol-3-amine 1,1-dioxide and related derivatives” (J Med Chem, 1988).
Calls of active or inactive are those of the source. The calls are words filed in the database; no cut-off is given here.

Tests used:
Rattus norvegicus [1] = test: In vivo inhibitory activity against basal acid secretion in pylorus-ligated rat was determined at a dose of 4 mg/kg; type: functional
Summary of the method: (§1)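 Male SD/CD rats (190–260 g), fasted 24 h with water, groups of 10. Pylorus ligated under methohexital (40 mg/kg). Drug in 0.25% aqueous methylcellulose given intraduodenally (1 mL/kg) right after ligation. Killed 4 h later. Gastric juice volume × acid concentration (titration to pH 7.0 with 0.1 N NaOH) gives total acid output, expressed as percent inhibition vs vehicle controls.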

Rattus norvegicus [2] = test: In vivo inhibitory activity against basal acid secretion in pylorus-ligated rat was determined at a dose of 4 mg/kg; Inactive
Rattus norvegicus [3] = test: In vivo inhibitory activity against basal acid secretion in pylorus-ligated rat was determined at a dose of 8 mg/kg; type: functional; summary of the method: as §1
Canis familiaris = species on record: Canis familiaris; test: Efficacy against histamine stimulation was determined in dog; type: functional; conditions: Canis lupus familiaris
Summary of the method: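 Gastric pouch dogs fasted 18 h with water, baseline from two 15-min samples. Drug in 0.9% saline given by oral gavage 30 min before histamine diphosphate (64 μg/kg base, sc). Samples collected at 15-min intervals and acid titrated to pH 7.0 with 0.1 N NaOH. Total acid output summed over 1 h, percent inhibition vs the same dog's saline run, runs ≥3 days apart.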

SMILES: O=S1(=O)N=C(NCCCOc2cccc(CN3CC=CCC3)c2)c2cscc21
- Total acid output (Rattus norvegicus [1]): 18%

SMILES: O=Cc1cccc(OCCCNC2=NS(=O)(=O)c3cscc32)c1
- Total acid output (Rattus norvegicus [1]): 89%
- Activity (Rattus norvegicus [2]): inactive

SMILES: O=S1(=O)N=C(NCCCOc2cccc(CN3CCCCC3)c2)c2sccc21
- Total acid output (Rattus norvegicus [3]): 12%

SMILES: Cl.NS(=O)(=O)c1cscc1C(=O)NCCCOc1cccc(CN2CCCCC2)c1.O
- Total acid output (Rattus norvegicus [3]): 36%

SMILES: O=C(c1cccc(OCCCNC2=NS(=O)(=O)c3cscc32)c1)N1CCCCC1
- Total acid output (Rattus norvegicus [3]): 94%

SMILES: Cc1[nH]cnc1CSCCNC1=NS(=O)(=O)c2cscc21
- Total acid output (Rattus norvegicus [3]): 87%

SMILES: CN/C(=C\[N+](=O)[O-])NCCSCc1ccc(CN(C)C)o1 [RANITIDINE]
- ED50 (Canis familiaris): 0.93 mg/kg

SMILES: Cl.O=S1(=O)N=C(NCCCOc2cccc(CN3CCCC3)c2)c2cscc21
- Total acid output (Rattus norvegicus [1]): 19%

SMILES: O=S1(=O)N=C(NCCCOc2cccc(CN3CCCCC3)c2)c2cscc21
- ED50 (Canis familiaris): 0.35 mg/kg
- Total acid output (Rattus norvegicus [3]): 16%

SMILES: N=C(N)Nc1nc(CSCCNC2=NS(=O)(=O)c3cscc32)cs1
- Total acid output (Rattus norvegicus [1]): 83%

SMILES: CCCN(CCC)Cc1cccc(OCCCNC2=NS(=O)(=O)c3cscc32)c1.Cl
- Total acid output (Rattus norvegicus [1]): 16%

SMILES: O=S1(=O)N=C(NCCCOc2ccc(CN3CCCCC3)cc2)c2cscc21
- Total acid output (Rattus norvegicus [3]): 21%

SMILES: NS(=O)(=O)c1cscc1C(=O)NCCCOc1cccc(C=O)c1
- Total acid output (Rattus norvegicus [3]): 94%
